Sampled rows, rich in hits. Any-hit rate of the full collection: about 1.5%.
STAT1 inh-1 = reduces IFN-gamma driven STAT1 reporter signal; NIH 3T3 STAT1-luciferase reporter, luminescence; inhibition, % at 5.5 µM; 200,000 tested, 0.35% active;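 active = inhibition above a set limit, the mean inhibition across all tested compounds plus 3 SD, cut at about 34% in these data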;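 note: 0% = IFN-gamma with DMSO and 100% = IFN-gamma with 300 µM nifuroxazide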
PPC-1+TRAIL kill = kills PPC-1 cancer cells in the presence of TRAIL; PPC-1 cells + TRAIL, ATPLite viability luminescence; cell killing (% activity), % at 4 µM or 5 µM; 220,000 tested, 0.41% active;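 active = cell killing above 50% in the first pass at 4 µM, then a duplicate retest at 5 µM averaging 50% or more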;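 note: plate controls were cells with TRAIL plus DMSO for no effect and medium-only wells lacking cells for full effect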
Lipid droplet = modulators of hepatic lipid droplet formation | 240,000 tested, 0.4% active | AID 1656 | inhibition, % at 6.5 µM | AML12 mouse hepatocytes, oleate lipid droplets, BODIPY imaging;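 active = lipid droplet intensity inhibited by at least 50%, with more than 500 cells counted; inconclusive = wells with under 300 cells, treated as cytotoxic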
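Test system: AML12 hepatocytes (mouse); reagent: oleate loading, 100 µM; dosing: one dose, 6.5 µM compound; incubation: overnight exposure; signal: fluorescence imaging, 20x objective, two fields per well; read-out basis: % inhibition of corrected integrated BODIPY droplet signal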
STAT3 blocker = inhibitors of IL-6 induced STAT3 signaling; AID 862; 190,000 tested, 0.89% active; inhibition, % at 5.5 µM; U3A cells, IL-6 STAT3-luciferase reporter, luminescence; host cell line lacks STAT1;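 active = inhibition above the mean inhibition across all screened compounds plus 3 SD, cut at about 44% in these data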;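 note: 0% = DMSO only wells and 100% = 100 µM nifuroxazide control wells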
TAG inh = triacylglycerol accumulation inhibition | inhibition, % at 12.5 µM | H9c2 cells, Nile Red lipid (TAG) fluorescence; cells loaded with 200 µM oleic acid | AID 651582 | 230,000 tested, 0.66% active;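 active = pattern-corrected inhibition of lipid staining of at least 50% with the nuclear-stain viability signal not falling by more than 50%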;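 note: 0% = DMSO wells and 100% = triacsin C control wells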
Platelet DG rel = platelet dense granule release activity; human platelet-rich plasma, SFLLRN dense granule ATP release, luminescence; inhibition, %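 (compounds screened at 7.5 µM in platelet-rich plasma)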; 300,000 tested, 0.22% active;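 active = mean replicate score, as percent of positive control, at or above 50; inconclusive = mean below 50 but at least one replicate at or above 50; inactive = mean and every replicate below 50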
STAT1 inh-2 = confirmation of STAT1 signaling inhibitors; shares compounds with STAT1 inh-1; NIH 3T3 STAT1-luciferase reporter, IFN-gamma, luminescence; inhibition, % at 5.5 µM; 200 tested, 55% active; AID 1263;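 active = triplicate mean inhibition exceeding the hit cutoff computed for the primary STAT1 screen, cut at about 35% in these data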;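 note: 0% = DMSO with IFN-gamma and 100% = 300 µM nifuroxazide with IFN-gamma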
NFkB inh STAT1ct = counter-screen for STAT1 inhibitors: NF-kappaB inhibition; HEK293T NF-kB luciferase reporter, TNF-alpha induced, luminescence; shares compounds with STAT1 inh-1; inhibition, % at 5.7 µM; 200 tested, 30% active; AID 1303;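 active = inhibition above the mean of solvent-only control wells plus 3 SD of those wells, cut at about 15% in these data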;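 note: 0% = DMSO with TNF-alpha and 100% = MG-132 control with TNF-alpha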
STAT3 inh 2 = inhibits STAT3, counter-screen to STAT1 inhibitors; shares compounds with STAT1 inh-1; U3A cells, IL-6 STAT3 luciferase reporter, luminescence; cells lacking STAT1; inhibition, % at 5.7 µM; 200 tested, 20% active;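 active = inhibition above the mean of solvent-only control wells plus 3 SD, set per campaign, cut at about 25% in these data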;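 note: 0% = IL-6 plus DMSO and 100% = IL-6 plus nifuroxazide control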
PPC-1 tox = PPC-1 cell cytotoxicity | shares compounds with PPC-1+TRAIL kill | PPC-1 viability, ATPlite luminescence, overnight | cytotoxicity, % at 5 µM | 1,200 tested, 50% active | AID 1447;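 active = reconfirmed compounds whose average cytotoxicity reaches 50% or more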;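 note: 0% = DMSO-treated cells and 100% = wells holding medium but no cells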
* hit, by the source's call; ? = inconclusive; nt = no result shown.

SMILES | STAT1 inh-1 | PPC-1+TRAIL kill | Lipid droplet | STAT3 blocker | TAG inh | Platelet DG rel | STAT1 inh-2 | NFkB inh STAT1ct | STAT3 inh 2 | others
COc1ccc(Br)cc1C(=O)Nc1cccc(NC(=O)c2ccco2)c1 | 6 | 10 | nt | 24 | 33 | -3 | nt | nt | nt
OC[C@@H]1CN(Cc2ccncc2)C[C@H](n2cnc3c(NCc4ccncc4)ncnc32)O1 | nt | nt | nt | nt | 4 | nt | nt | nt | nt
O=C(C(Cc1ccccc1)n1cccc1)N1CCN(c2cccc(Cl)c2)CC1 (stereo unspecified) | 4 | 8 | nt | 4 | -18 | -1 | nt | nt | nt
COc1cccc(-n2nnnc2S(C)(=O)=O)c1 | 35* | -1 | 11 | 12 | nt | 5 | 44* | 9 | -48
Cc1ccc(-n2nnc(-c3nccs3)n2)cc1 | 83* | 82* | -1 | nt | 1 | 34 | 49* | 76* | 85* | PPC-1 tox=82*
C[C@@H]1CN([C@H](C)CO)C(=O)c2cc(Br)cnc2O[C@@H]1CN(C)C(=O)C1CCOCC1 | nt | nt | nt | nt | -5 | nt | nt | nt | nt
COc1ccccc1Nc1nc(-c2c(C)nc3ncccn23)cs1 | 39* | nt | -43 | 40 | 10 | -25 | 36* | 5 | 30*
O=C(CSc1nc2ccccc2c(=O)n1Cc1ccco1)N1CCCC1 | 37* | 9 | -7 | 4 | -6 | -4 | 19 | 10 | 10
COc1cccc(CSC(C(=O)O)c2ccccc2)c1 (stereo unspecified) | nt | nt | nt | nt | -8 | nt | nt | nt | nt
COc1ccc(CCNC(=O)Cn2c(=O)n(-c3ccc(C)c(F)c3)c(=O)c3sccc32)cc1OC | 52* | -6 | 5 | 4 | -6 | -2 | 45* | 16* | 19
Cc1cc(C)n2nc(C(=O)OCC(=O)NNC(=O)c3ccccc3)nc2n1 | nt | nt | nt | nt | 9 | nt | nt | nt | nt
Cc1oc2c(c1C(=O)NCc1cccnc1)C(=O)c1ccccc1C2=O | 90* | 95* | -26 | nt | nt | -15 | 98* | 74* | 65* | PPC-1 tox=94*
c1cncc(-c2nnc(-c3cccnc3)nn2)c1 | -6 | 13 | nt | 7 | -1 | 0 | nt | nt | nt
CCOC(=O)N1CCN(C(=O)c2ccc(NC(=O)c3ccc(C)cc3)cc2)CC1 | 68* | 20 | -3 | 9 | -1 | -9 | 61* | 0 | 11
O=C(O)c1ccccc1C(=O)Nc1ccc(Oc2cccc3ccccc23)cc1 | 63* | 5 | 8 | 29 | 15 | 4 | 18 | 23* | -13
N#Cc1ccccc1NC(=O)CNc1ccccc1N1CCCCC1 | 6 | -13 | 5 | -42 | 5 | 2 | nt | nt | nt | PPC-1 tox=-24
CCCCN1C(=O)C(CC(=O)NCc2cccc3ccccc23)CC(C(=O)N2CCOCC2)=C1C (stereo unspecified) | nt | nt | nt | nt | 16 | nt | nt | nt | nt
C[C@H]1CN([C@@H](C)CO)C(=O)c2cc(C#CC3(O)CCCC3)cnc2O[C@H]1CN(C)C(=O)C1CC1 | nt | nt | nt | nt | 5 | nt | nt | nt | nt
Cc1ccc(-c2ccc(NC(=O)C3C4C=CC(C4)C3C(=O)O)cc2)o1 (stereo unspecified) | -16 | 8 | 16 | 0 | -11 | -2 | nt | nt | nt | PPC-1 tox=17
O=C(Nc1cc(C(=O)N2CCCC2)ccc1N1CCCC1)c1ccccc1F | 51* | 6 | 0 | 17 | nt | 5 | 48* | 11 | 8
O=C(O)c1ccc(N/N=C/c2cc3c(cc2[N+](=O)[O-])OCO3)cc1 | 36* | 15 | 6 | 36 | -18 | 21 | 65* | 45* | 15
Cc1cccc(/C=C(\c2nc3ccccc3[nH]2)S(=O)(=O)c2ccccc2)c1 | 38* | 9 | -13 | 9 | 40 | 0 | 47* | 5 | 18
O=C(CCl)N(c1ccccc1)c1ccccc1 | 36* | -6 | -6 | 31 | 21 | 12 | 36* | 24* | 24
COc1cc(Br)c(S(=O)(=O)Nc2c(C)n(C)n(-c3ccccc3)c2=O)cc1OC | 3 | 5 | 5 | 8 | nt | -4 | nt | nt | nt | PPC-1 tox=6
C[C@H](CO)N1C[C@H](C)[C@@H](CN(C)Cc2ccccc2)Oc2c(NC(=O)Cc3ccccc3)cccc2C1=O | nt | nt | nt | nt | 30 | nt | nt | nt | nt
SMILES | STAT1 inh-1 | PPC-1+TRAIL kill | Lipid droplet | STAT3 blocker | TAG inh | Platelet DG rel | STAT1 inh-2 | NFkB inh STAT1ct | STAT3 inh 2 | others
CC(OC(=O)Cc1ccc(Br)cc1)C(=O)NC1CCCC1 (stereo unspecified) | nt | nt | nt | nt | 0 | nt | nt | nt | nt
CCOC(=O)c1c(C)nc2sc3c(=O)n(-c4ccc(OC)cc4)nnc3c2c1-c1ccc(OC)cc1 | 50* | 21 | nt | 8 | -16 | ? | 48* | 9 | 9
CN(C)c1ccc(/C=N/NC(=O)c2ccn(C)n2)cc1 | nt | 39 | -1 | nt | 1 | 1 | nt | nt | nt | PPC-1 tox=26
CC1=NN(c2nc3ccccc3[nH]2)C(=O)/C1=C/N(C)C | 41* | 79* | 2 | 29 | 11 | nt | -92 | -3 | -15 | PPC-1 tox=79*
CCc1ccc(-c2nc(CSCC(=O)NCc3ccco3)c(C)o2)cc1 | 83* | 17 | -23 | 28 | -9 | 0 | 75* | 37* | 23
Cc1cc(C(=O)CSc2nncs2)c(C)n1Cc1ccco1 | 35* | 9 | 2 | 43 | -15 | 2 | -15 | 20* | 26*
Oc1cccc(/C=N/Nc2cccc3cccnc23)c1 | 49* | 33 | 3 | 15 | -8 | 44 | 32 | -12 | -61
CCOC(=O)C1=C(CC)Nc2ccccc2N=C1NC(=O)c1ccc(OC)c(S(=O)(=O)N2CCCCC2C)c1 (stereo unspecified) | 37* | 16 | 8 | -6 | -11 | 1 | 17 | -2 | -22
COc1cccc(S(=O)(=O)Nc2ccc3c(c2)[C@H]2C[C@H](CC(=O)N[C@@H](C)c4ccccc4)O[C@H](CO)[C@H]2O3)c1 | nt | nt | nt | nt | 5 | nt | nt | nt | nt
O=C1CC(N2CCN(c3ccc(F)cc3)CC2)C(=O)N1Cc1ccc(N2CCCC2=O)cc1 (stereo unspecified) | 7 | 14 | -2 | 24 | -9 | 2 | nt | nt | nt | PPC-1 tox=20
Cc1ccc(C(=O)Nc2cccc(N(C)S(C)(=O)=O)c2)cc1S(=O)(=O)Nc1ccccc1 | 40* | 20 | nt | 22 | nt | 7 | 34* | 7 | 9
Cc1cccc(-c2cc3c(nn2)-c2ccccc2C3=O)c1 | 2 | 35 | 5 | 31 | 14 | 2 | nt | nt | nt
COc1cccc(NC(=O)CSc2nnc(-c3cc(C)n(-c4ccccc4)c3C)o2)c1 | 40* | 11 | nt | 15 | 8 | 0 | 18 | 9 | -23
COc1cccc(S(=O)(=O)N(C)C[C@H]2OCc3cnnn3CCCC(=O)N([C@H](C)CO)C[C@@H]2C)c1 | nt | nt | nt | nt | -3 | nt | nt | nt | nt
Cc1c(C(=O)Nc2cccc(Cl)c2)c2ccccn2c1CCc1ccncc1 | 35* | 21 | -15 | 6 | -3 | 0 | 23 | -9 | -5
Cc1nn(Cc2ccc(Cl)c(Cl)c2)c(C)c1NC(=O)c1cc(-c2ccc3c(c2)OCO3)on1 | 37* | 19 | nt | 13 | nt | 5 | 27 | 8 | 18

Assay outcomes from PubChem.
